Measured values taken from ChEMBL document CHEMBL1128281 (J Med Chem, 1995).

molecular target: Serotonin 2 (5-HT2) receptor (Rattus norvegicus, UniProt P30994+P08909+P14842); assay: Affinity for 5-hydroxytryptamine 2 receptor binding sites by its ability to displace [3H]spiperone from rat frontal cortex.

| IC50 [nM] | Structure (SMILES) |
| --- | --- |
| 20 | C=C(C)c1ccc(OCCCN2CCC(c3noc4cc(F)ccc34)CC2)c(OC)c1 |
| 22 | COc1cc(C(C)O)ccc1OCCCN1CCC(c2noc3cc(F)ccc23)CC1 (stereo unspecified) |
| 16 | CC(=O)c1ccc(OCCCN2CCC(c3noc4cc(F)ccc34)CC2)c(N(C)C)c1 |
| 36 | CC(=O)c1ccc(OCCCN2CCC(c3noc4cc(F)ccc34)CC2)cc1C |
| 8.5 | COc1cc(C(C)=O)ccc1OCCCCN1CCC(c2noc3cc(F)ccc23)CC1 |
| 63 | CC(=O)c1cccc(OCCCN2CCC(c3noc4cc(F)ccc34)CC2)c1 |
| 42 | CNc1cc(C(C)=O)ccc1OCCCN1CCC(c2noc3cc(F)ccc23)CC1 |
| 11 | CCC(=O)c1ccc(OCCCN2CCC(c3noc4cc(F)ccc34)CC2)c(OC)c1 |
| 20 | CC(=O)Nc1cc(C(C)=O)ccc1OCCCN1CCC(c2noc3cc(F)ccc23)CC1 |
| 170 | CSc1cc(C(C)=O)ccc1OCCCN1CCC(c2noc3cc(F)ccc23)CC1 |
| 153 | CC(=O)c1cc(C)ccc1OCCCN1CCC(c2noc3cc(F)ccc23)CC1 |
| 2.9 | CC(=O)c1ccc(OCCCN2CCC(c3noc4cc(F)ccc34)CC2)c(O)c1 |

The remaining lines, values behind:

| Structure (SMILES) | IC50 [nM] |
| --- | --- |
| COc1cc(C(C)=O)ccc1OCCN1CCC(c2noc3cc(Cl)ccc23)CC1 | 45 |
| CCc1ccc(OCCCN2CCC(c3noc4cc(F)ccc34)CC2)c(OC)c1 | 16 |
| COc1cc(C(C)=O)cc(OC)c1OCCCN1CCC(c2noc3cc(F)ccc23)CC1 | < 10 |
| COc1cc(C(C)=O)ccc1OCCCCN1CCC(c2noc3ccccc23)CC1 | 34 |
| COc1cc(C(C)=O)ccc1OCCCN1CCC(c2noc3ccccc23)CC1 | 3.5 |
| COc1cc(C(C)=O)ccc1OCCN1CCC(c2noc3ccccc23)CC1 | 26 |
| COc1cc(C#N)ccc1OCCCN1CCC(c2noc3cc(F)ccc23)CC1 | 45 |
| COc1cc(C(=O)N(C)C)ccc1OCCCN1CCC(c2noc3cc(F)ccc23)CC1 | 5.2 |
| Fc1ccc2c(C3CCN(CCCOc4ccccc4)CC3)noc2c1 | 33 |
| COc1cc2cc[nH]c2cc1OCCCN1CCC(c2noc3cc(F)ccc23)CC1 | 3.2 |
| COc1cc(C(=O)c2ccccc2)ccc1OCCCN1CCC(c2noc3cc(F)ccc23)CC1 | 241 |

species: Mus musculus; assay: Ability to inhibit apomorphine-induced climbing behavior in mice.; assay type: functional
Summary of the method: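 Male CD-1 mice (18–30 g) were adapted for 1 h in wire-mesh cages, 8 per dose group. Distilled water or drug was given ip 30 or 60 min before apomorphine 1.5 mg/kg sc.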

| Structure (SMILES) | ED50 [mg/kg] |
| --- | --- |
| COc1cc(C(C)=O)ccc1OCCN1CCC(c2noc3cc(Cl)ccc23)CC1 | > 20 |
| C=C(C)c1ccc(OCCCN2CCC(c3noc4cc(F)ccc34)CC2)c(OC)c1 | 0.55 |
| COc1cc(C(C)O)ccc1OCCCN1CCC(c2noc3cc(F)ccc23)CC1 (stereo unspecified) | 0.12 |
| CCc1ccc(OCCCN2CCC(c3noc4cc(F)ccc34)CC2)c(OC)c1 | 0.18 |
| COc1cc(C(C)=O)cc(OC)c1OCCCN1CCC(c2noc3cc(F)ccc23)CC1 | 0.72 |
| CC(=O)c1ccc(OCCCN2CCC(c3noc4cc(F)ccc34)CC2)c(N(C)C)c1 | 0.15 |
| COc1cc(C(C)=O)ccc1OCCCCN1CCC(c2noc3ccccc23)CC1 | 1.6 |
| CC(=O)c1ccc(OCCCN2CCC(c3noc4cc(F)ccc34)CC2)cc1C | 1.2 |
| COc1cc(C(C)=O)ccc1OCCCCN1CCC(c2noc3cc(F)ccc23)CC1 | 0.68 |
| CC(=O)c1cccc(OCCCN2CCC(c3noc4cc(F)ccc34)CC2)c1 | 0.39 |
| COc1cc(C(C)=O)ccc1OCCCN1CCC(c2noc3ccccc23)CC1 | 0.67 |
| COc1cc(C(C)=O)ccc1OCCN1CCC(c2noc3ccccc23)CC1 | 7.4 |
| COc1cc(C#N)ccc1OCCCN1CCC(c2noc3cc(F)ccc23)CC1 | 1 |
| COc1cc(C(=O)N(C)C)ccc1OCCCN1CCC(c2noc3cc(F)ccc23)CC1 | 0.72 |
| CNc1cc(C(C)=O)ccc1OCCCN1CCC(c2noc3cc(F)ccc23)CC1 | 0.15 |
| CCC(=O)c1ccc(OCCCN2CCC(c3noc4cc(F)ccc34)CC2)c(OC)c1 | 0.77 |
| Fc1ccc2c(C3CCN(CCCOc4ccccc4)CC3)noc2c1 | 0.62 |
| COc1cc2cc[nH]c2cc1OCCCN1CCC(c2noc3cc(F)ccc23)CC1 | 2.7 |
| CC(=O)Nc1cc(C(C)=O)ccc1OCCCN1CCC(c2noc3cc(F)ccc23)CC1 | 0.049 |
| CSc1cc(C(C)=O)ccc1OCCCN1CCC(c2noc3cc(F)ccc23)CC1 | 20 |
| CC(=O)c1cc(C)ccc1OCCCN1CCC(c2noc3cc(F)ccc23)CC1 | 5.6 |
| CC(=O)c1ccc(OCCCN2CCC(c3noc4cc(F)ccc34)CC2)c(O)c1 | 0.054 |
| COc1cc(C(=O)c2ccccc2)ccc1OCCCN1CCC(c2noc3cc(F)ccc23)CC1 | 18.1 |

species: Rattus norvegicus; assay: Ability to block apomorphine-induced stereotypy in rats.; assay type: functional
Summary of the method: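 Male Wistar rats (150–250 g), 6–10 per dose group, given distilled water or test drug ip; apomorphine 1.5 mg/kg sc 50 min later. Rats were placed singly in cages and scored 10 min afterwards for continuous stereotyped licking or sniffing. Inhibition was the number of animals protected versus controls. ED50 was obtained by probit analysis.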

| Structure (SMILES) | ED50 [mg/kg] |
| --- | --- |
| C=C(C)c1ccc(OCCCN2CCC(c3noc4cc(F)ccc34)CC2)c(OC)c1 | 25 |
| COc1cc(C(C)O)ccc1OCCCN1CCC(c2noc3cc(F)ccc23)CC1 (stereo unspecified) | 22.7 |
| CCc1ccc(OCCCN2CCC(c3noc4cc(F)ccc34)CC2)c(OC)c1 | 9.5 |
| COc1cc(C(C)=O)cc(OC)c1OCCCN1CCC(c2noc3cc(F)ccc23)CC1 | 13.6 |
| CC(=O)c1ccc(OCCCN2CCC(c3noc4cc(F)ccc34)CC2)c(N(C)C)c1 | 4.3 |
| COc1cc(C(C)=O)ccc1OCCCCN1CCC(c2noc3ccccc23)CC1 | 17 |
| CC(=O)c1ccc(OCCCN2CCC(c3noc4cc(F)ccc34)CC2)cc1C | 52.3 |
| COc1cc(C(C)=O)ccc1OCCCCN1CCC(c2noc3cc(F)ccc23)CC1 | 7.5 |
| CC(=O)c1cccc(OCCCN2CCC(c3noc4cc(F)ccc34)CC2)c1 | 6.4 |
| COc1cc(C(C)=O)ccc1OCCCN1CCC(c2noc3ccccc23)CC1 | 20.8 |
| COc1cc(C#N)ccc1OCCCN1CCC(c2noc3cc(F)ccc23)CC1 | 15.7 |
| COc1cc(C(=O)N(C)C)ccc1OCCCN1CCC(c2noc3cc(F)ccc23)CC1 | 26.7 |
| CNc1cc(C(C)=O)ccc1OCCCN1CCC(c2noc3cc(F)ccc23)CC1 | 47.6 |
| CCC(=O)c1ccc(OCCCN2CCC(c3noc4cc(F)ccc34)CC2)c(OC)c1 | > 20 |
| Fc1ccc2c(C3CCN(CCCOc4ccccc4)CC3)noc2c1 | 7.1 |
| COc1cc2cc[nH]c2cc1OCCCN1CCC(c2noc3cc(F)ccc23)CC1 | 8.6 |
| CC(=O)Nc1cc(C(C)=O)ccc1OCCCN1CCC(c2noc3cc(F)ccc23)CC1 | 21.1 |
| CC(=O)c1cc(C)ccc1OCCCN1CCC(c2noc3cc(F)ccc23)CC1 | 25.1 |
| CC(=O)c1ccc(OCCCN2CCC(c3noc4cc(F)ccc34)CC2)c(O)c1 | 0.7 |
| COc1cc(C(=O)c2ccccc2)ccc1OCCCN1CCC(c2noc3cc(F)ccc23)CC1 | > 80 |
